Measurements from paper PMC5940269 (The Journal of Experimental Medicine, 2018).
Read-outs that look alike come from different tables or passages of the source.

Assays:
WT and NOMID BMMs = test: IL-1β secretion by LPS-primed BMMs; type: cell-based, mouse; conditions: 100 ng/ml LPS 3 h; WT cells plus 15 µM nigericin 30 min
Summary of the method: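 BMMs were derived over ~5 d in 1:10 CMG 14-12 supernatant (M-CSF source), plated at 10^4/well and kept 24 h. They were pretreated 1 h with vehicle (0.5% DMSO final), test compound or IKK2 inhibitor, then given 100 ng/ml LPS for 3 h without a media change. WT cells then received 15 µM nigericin for 30 min. IL-1β in conditioned media was measured by ELISA; triplicates, ≥3 independent experiments.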

WT BMMs = test: Osteoclast formation in vitro induced by RANKL; type: cell-based, mouse; conditions: 50 ng/ml RANKL for 4 d
Summary of the method: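 WT BMMs were plated at 5 × 10^3/well in 1:50 CMG supernatant plus RANKL with DMSO or test compound for 4 d, medium changed every other day, at 37°C, 5% CO2. Cells were fixed 10 min in 3.7% formaldehyde/0.1% Triton X-100, then TRAP-stained 30 min at room temperature. TRAP+ cells with ≥3 nuclei were scored as osteoclasts. Triplicates, ≥3 independent experiments.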

[1] = tested on: human PBMC from CAPS patients and healthy control; test: IL-1β production and mRNA stability in human PBMC; type: cell-based
Summary of the method: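 Human PBMC from a CAPS patient or healthy control. For secretion, cells were cultured 16 h at 32°C or 37°C with DMSO or test compound, or with 100 ng/ml LPS for 16 h at 37°C, and IL-1β in conditioned media was measured by ELISA. For mRNA stability, cells got 10 ng/ml LPS for 3 h, then 1 µg/ml actinomycin D plus inhibitor, were lysed at 0–6 h and analysed by SYBR qPCR. Triplicates, ≥2 independent experiments.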

[2] = tested on: LPS-induced TNF-α expression; test: LPS-induced TNF-α production in mice fed inhibitor chow; type: in vivo; conditions: CDD-450 chow 1,000 ppm; LPS 0.025 mg/kg for 1 h
Summary of the method: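 Eight-week-old WT female mice (six/group) were fed normal chow or inhibitor chow (1,000 or 516 ppm). At the indicated weeks they were challenged i.v. with Salmonella typhosa LPS, 0.025 mg/kg in saline. Blood was collected by cardiac puncture 60 min later, and serum TNF-α was measured by ELISA.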

p38α–PRAK = p38α–PRAK (Homo sapiens, UniProt Q16539); test: p38α–MK2 and p38α–PRAK assays; type: biochemical
[3] = In vivo tolerability, 14 consecutive days oral gavage; conditions: rat
MK2 phosphorylation = test: Western blot of LPS-stimulated MK2 phosphorylation in BMMs; type: cell-based, mouse; conditions: 10 µM CDD-450, 100 ng/ml LPS, WT BMMs
[4] = Body weight of WT mice on CDD-450 chow; type: in vivo
p38β = p38β (Homo sapiens, UniProt Q15759); test: Kinase selectivity, p38β; type: biochemical; conditions: CDD-450 tested at 5 µM
[5] = tested on: NLRP3 inflammasome / caspase-1; test: Microscopic analysis of active caspase-1; type: cell-based, mouse; conditions: LPS-primed cells, 15 µM nigericin with 10 µM CDD-450, 30 min
Summary of the method: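 BMMs were plated at 5 × 10^4/well for 24 h, primed with 100 ng/ml LPS for 3 h, then treated 30 min with 10 µM test compound and/or 15 µM nigericin. Active caspase-1 was labelled with FLICA FAM-YVAD-FMK (30 min, 37°C). Cells were washed, fixed in 10% buffered formalin and DAPI-counterstained, then imaged by fluorescence microscopy with image analysis.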

cardiac hERG channel = cardiac hERG channel (Homo sapiens, UniProt Q12809); test: hERG channel inhibition
[6] = tested on: WT and NOMID bone marrow macrophages (BMMs); test: qPCR/Western analysis of LPS-induced expression in BMMs; type: cell-based, mouse; conditions: for IL-18 expression: in vitro
Summary of the method: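 WT and NOMID BMMs were preincubated 1 h with test compound or IKK2 inhibitor (0.5% DMSO final), then given 100 ng/ml LPS for 3 or 8 h. Transcripts were measured by SYBR green qPCR after RNA extraction and reverse transcription. Protein (NLRP3, pro-caspase-1) was measured by Western blot of RIPA lysates. Triplicates, ≥3 independent experiments.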

193 kinases = test: Kinase selectivity across the human kinome; type: biochemical; conditions: CDD-450 tested at 5 µM
Pharmacokinetics = test: Pharmacokinetics; design: species or system mice, rats, and dogs; conditions: in vivo
SCW-induced arthritis = test: Streptococcal cell wall; type: in vivo, rat; conditions: for paw swelling: oral gavage 2×/day from day 9, CDD-450 5 or 10 mg/kg, CDD-110 1.5 mg/kg
Summary of the method: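 Adult female Lewis rats (180 g) received SCW preparation i.p. at 15 mg/kg, and acute paw edema was tracked on days 2–8. Paw volume was measured by plethysmometer every other day to day 21, and hind paws were scanned by µCT at day 21.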

RA synovial fibroblasts = test: IL-1β-induced responses in synovial fibroblasts from an RA patient; type: cell-based, human
Summary of the method: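 Synovial fibroblasts from an RA patient were preincubated 1 h with inhibitors, then given 10 ng/ml IL-1β for 3 h, with transcripts measured by qPCR. For mRNA stability, IL-1β was added for 3 h, then 1 µg/ml actinomycin D plus test compound or IKK2 inhibitor, with cells lysed at 0, 2, 4 or 6 h. For p-MK2 (Thr334) Western blot, cells had 1 h preincubation with 10 µM test compound before IL-1β. Triplicates, ≥2 independent experiments.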

p38α–ATF2 = test: p38α–MK2 and p38α–ATF2 assays; type: biochemical
[7] = Cytotoxicity at efficacious concentrations; type: cell-based; conditions: efficacious concentrations tested in this study; not depicted
[8] = tested on: LPS-induced production of TNF-α, IL-1β and IL-6; test: LPS-induced cytokine production in various in vitro systems and animal models; type: cell-based
Summary of the method: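 U937 premonocytic cells, grown in RPMI 1640 with 10% FBS, were differentiated with 20 ng/ml PMA for 24 h. They were pretreated with vehicle or test compound, then stimulated with 100 ng/ml LPS for 4 h. TNF-α, IL-1β and IL-6 were measured in conditioned media.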

WT or NOMID BMMs = test: mRNA stability; type: cell-based, mouse; conditions: LPS 3 h then 1 µg/ml actinomycin D plus inhibitor
Summary of the method: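 WT and NOMID BMMs were stimulated with 100 ng/ml LPS for 3 h, then exposed simultaneously to 1 µg/ml actinomycin D and test compound, MK2 inhibitor or IKK2 inhibitor. Cells were lysed at 0, 2, 4 or 6 h. After RNA extraction and reverse transcription, SYBR green qPCR tracked decay of IL-1β, IL-6, NLRP3 and TNF-α mRNA. Triplicates, ≥3 independent experiments.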

U937 cells = test: LPS-stimulated phosphorylation of signaling proteins in U937 cells; type: cell-based, human
Summary of the method: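 U937 cells were differentiated into macrophages with 20 ng/ml PMA for 24 h. They were pretreated 1 h with vehicle (0.5% DMSO final) or test compound, then stimulated with 100 ng/ml LPS. Phosphorylation of signalling proteins was assessed by Western blotting, ELISA or MesoScale kits.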

NOMID^c mice = test: NOMID^c mice; type: in vivo; conditions: CDD-450 chow
Summary of the method: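 Nlrp3fl(D301N)/+;Cre-ERTM mice (C57BL/6) were given tamoxifen i.p., 75 mg/kg every other day, three times weekly for 2 wk; Cre-ERTM littermates were controls. Three-month-old mice received normal or compound chow from 3 d before tamoxifen. Body weight (10–11/group) and survival (12–13/group) were scored every 2–3 d. Endpoint was 4 wk later: decalcified 5-µm bone sections were TRAP-stained and osteoclasts counted on trabecular and cortical surfaces (4–6 mice/group).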

p38α–MK2 complex = test: Surface plasmon resonance analysis of p38α binding to immobilized MK2; conditions: 10 nM p38α, immobilized GST-MK2
[9] = 100 ng/ml LPS, inhibitor preincubated 1 h
[10] = 10 ng/ml IL-1β 3 h then actinomycin D

Chain of p38α–PRAK (Q16539 whole entry): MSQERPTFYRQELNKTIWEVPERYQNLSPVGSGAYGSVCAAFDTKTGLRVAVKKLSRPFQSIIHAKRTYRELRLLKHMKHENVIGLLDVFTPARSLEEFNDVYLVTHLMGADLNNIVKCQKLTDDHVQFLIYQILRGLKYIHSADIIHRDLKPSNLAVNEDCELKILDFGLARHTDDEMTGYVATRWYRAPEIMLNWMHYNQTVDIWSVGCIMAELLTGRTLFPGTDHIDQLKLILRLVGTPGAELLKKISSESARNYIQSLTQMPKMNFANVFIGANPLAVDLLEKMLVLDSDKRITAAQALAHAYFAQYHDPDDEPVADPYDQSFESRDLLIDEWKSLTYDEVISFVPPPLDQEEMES
Chain of p38α–PRAK (Q8IW41 whole entry partner): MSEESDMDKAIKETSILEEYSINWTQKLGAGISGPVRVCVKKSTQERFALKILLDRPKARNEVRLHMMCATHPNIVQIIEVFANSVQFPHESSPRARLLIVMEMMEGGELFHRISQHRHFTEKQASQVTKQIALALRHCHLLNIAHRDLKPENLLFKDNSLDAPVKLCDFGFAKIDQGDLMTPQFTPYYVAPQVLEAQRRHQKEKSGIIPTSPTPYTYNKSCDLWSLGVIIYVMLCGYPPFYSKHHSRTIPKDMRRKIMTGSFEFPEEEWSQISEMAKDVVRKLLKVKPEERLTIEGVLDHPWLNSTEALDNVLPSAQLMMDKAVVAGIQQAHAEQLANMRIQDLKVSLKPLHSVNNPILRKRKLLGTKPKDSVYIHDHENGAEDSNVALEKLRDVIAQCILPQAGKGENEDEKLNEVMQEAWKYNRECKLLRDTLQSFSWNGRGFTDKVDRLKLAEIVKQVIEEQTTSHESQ
Chain of p38β (Q15759 whole entry): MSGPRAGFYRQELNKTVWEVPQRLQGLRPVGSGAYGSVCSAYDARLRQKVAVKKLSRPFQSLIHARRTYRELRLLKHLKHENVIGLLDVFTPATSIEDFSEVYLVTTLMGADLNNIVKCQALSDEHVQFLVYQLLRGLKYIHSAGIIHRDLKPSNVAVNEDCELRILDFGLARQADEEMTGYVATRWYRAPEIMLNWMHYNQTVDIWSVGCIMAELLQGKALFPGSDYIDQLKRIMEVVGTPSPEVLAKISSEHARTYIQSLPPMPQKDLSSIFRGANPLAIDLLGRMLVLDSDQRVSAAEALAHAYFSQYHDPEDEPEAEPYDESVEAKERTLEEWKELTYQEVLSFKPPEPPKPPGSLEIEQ
Chain of cardiac hERG channel (Q12809 whole entry): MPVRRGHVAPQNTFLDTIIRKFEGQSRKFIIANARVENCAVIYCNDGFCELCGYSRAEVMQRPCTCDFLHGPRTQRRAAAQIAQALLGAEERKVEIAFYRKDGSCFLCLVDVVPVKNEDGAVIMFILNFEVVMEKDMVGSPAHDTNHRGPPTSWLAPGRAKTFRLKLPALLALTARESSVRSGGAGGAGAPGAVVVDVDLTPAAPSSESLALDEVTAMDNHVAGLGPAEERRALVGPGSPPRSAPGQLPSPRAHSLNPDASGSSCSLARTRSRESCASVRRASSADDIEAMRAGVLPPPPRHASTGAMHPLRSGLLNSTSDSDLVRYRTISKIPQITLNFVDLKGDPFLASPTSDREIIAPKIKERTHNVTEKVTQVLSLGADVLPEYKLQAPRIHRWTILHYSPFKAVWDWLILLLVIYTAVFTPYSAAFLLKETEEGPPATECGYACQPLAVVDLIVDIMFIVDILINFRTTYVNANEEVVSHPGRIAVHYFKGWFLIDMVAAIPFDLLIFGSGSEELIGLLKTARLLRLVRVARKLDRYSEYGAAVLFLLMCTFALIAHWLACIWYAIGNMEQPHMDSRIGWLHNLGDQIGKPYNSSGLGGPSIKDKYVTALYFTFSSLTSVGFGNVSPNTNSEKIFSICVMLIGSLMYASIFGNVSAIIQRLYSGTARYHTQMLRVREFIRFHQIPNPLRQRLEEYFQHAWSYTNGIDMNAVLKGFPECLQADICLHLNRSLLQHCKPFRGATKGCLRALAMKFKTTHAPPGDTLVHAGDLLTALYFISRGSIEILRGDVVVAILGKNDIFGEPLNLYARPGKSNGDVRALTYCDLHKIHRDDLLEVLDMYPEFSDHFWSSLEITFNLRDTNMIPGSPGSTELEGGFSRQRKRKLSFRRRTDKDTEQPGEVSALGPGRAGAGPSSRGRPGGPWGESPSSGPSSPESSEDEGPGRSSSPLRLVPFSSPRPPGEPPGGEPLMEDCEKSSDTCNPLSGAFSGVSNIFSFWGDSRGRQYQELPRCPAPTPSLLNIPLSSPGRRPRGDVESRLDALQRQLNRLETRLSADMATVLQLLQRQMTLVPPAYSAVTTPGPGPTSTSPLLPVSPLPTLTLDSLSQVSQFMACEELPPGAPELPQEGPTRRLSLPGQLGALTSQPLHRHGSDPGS

## Cc1cnc(-c2ccnc(C(C)(C)O)n2)cc1-n1c(C)cc(OCc2ncc(F)cc2F)c(Cl)c1=O [CDD-450]
WT and NOMID BMMs
  IL-1β secretion by LPS-primed WT and NOMID BMMs: inhibited
WT BMMs
  in vitro osteoclast formation induced by RANKL: inhibited
[1]; 10 ng/ml LPS 3 h then actinomycin D
  IL-1β mRNA instability in human PBMC: promoted
[1]; 100 ng/ml LPS 16 h at 37°C
  LPS-stimulated IL-1β secretion by healthy control PBMC: reduced
[1]; 16 h at 32°C, spontaneous
  IL-1β secretion by CAPS PBMC: reduced
[1]; not depicted
  degradation of TNF-α mRNA induced by LPS in human PBMC: accentuated
[2]
  persistence of efficacy in blocking LPS-induced TNF-α expression after dosing: up to 4 wk
p38α–PRAK
  fold more potent in inhibiting p38α–MK2 than p38α–PRAK: at least 700 ×
[3]
  well tolerated exposure relative to the predicted Cmax efficacious exposure: > 30 ×
MK2 phosphorylation
  LPS-stimulated MK2 phosphorylation at 15 and 30 min: inhibited
  LPS-stimulated MK2 phosphorylation at 180 min: little effect
[4]; WT mice
  tolerability of concomitant exposure to CDD-450 chow and tamoxifen: not well tolerated
[4]; no tamoxifen
  body weight of WT mice, CDD-450 chow versus normal chow: gained body weight undistinguishably
[4]; tamoxifen for 2 wk
  body weight of WT mice, CDD-450 chow plus tamoxifen, compared with normal chow: lost body weight
p38β
  cross-reactivity on p38β: crossed over
[5]
  nigericin-induced activation of caspase-1 (fluorescent foci): no effect
Cardiac hERG channel
  inhibition of the cardiac hERG channel: did not inhibit
[6]; 100 ng/ml LPS
  NLRP3 expression: no effect
  IL-18 expression: no direct effect
[6]; [9]
  LPS-induced IL-1β mRNA expression: inhibited
  LPS-induced IL-6 mRNA expression: inhibited
  LPS-induced TNF-α mRNA expression: inhibited
[6]; not depicted
  expression of NLRP3 interacting partners ASC, caspase-1 and NEK7: no effect
193 kinases
  potency differential for inhibiting the 193 kinases tested: > 350 ×
Pharmacokinetics
  half-life: long
  volume of distribution: high
Pharmacokinetics; po
  oral bioavailability: high
SCW-induced arthritis; 5 mg/kg CDD-450 2×/day
  joint destruction, 3D µCT reconstruction: joint protective effects
SCW-induced arthritis
  paw swelling: inhibited
SCW-induced arthritis; µCT at day 21
  bone mineral density: preserved
RA synovial fibroblasts; 10 ng/ml IL-1β 3 h
  IL-1β mRNA levels induced by IL-1β: decreased
RA synovial fibroblasts; [10]
  degradation of TNF-α mRNA induced by IL-1β: accentuated
  loss of IL-1β transcripts: accelerated
RA synovial fibroblasts; 10 µM CDD-450, 10 ng/ml IL-1β
  MK2 phosphorylation induced by IL-1β: blocked
p38α–ATF2
  fold more potent in inhibiting p38α–MK2 than p38α–ATF2: at least 700 ×
[7]
  cytotoxicity: not cytotoxic
[8]; read-out: IC50, LPS-induced production of IL-1β
  IC50: 1 to 10 nM
[8]; read-out: IC50, LPS-induced production of IL-6
  IC50: ~100 nM
[8]; read-out: IC50, LPS-induced production of TNF-α
  IC50: 1 to 10 nM
WT or NOMID BMMs
  decay of NLRP3 mRNA: no effect
  degradation of IL-1β mRNA: promoted the degradation
  degradation of IL-6 mRNA: promoted the degradation
U937 cells
  LPS activation of the ERK1/2 pathway: no inhibitory effect
  LPS activation of the JNK pathway: no inhibitory effect
  MK2 phosphorylation induced by LPS: blocked
NOMID^c mice
  body weight loss of NOMID^c mice versus untreated NOMID^c mice: lost significantly less body weight
  increased number of osteoclasts on trabecular and cortical bone surfaces: prevented
NOMID^c mice; untreated: ∼35% skin lesions, 20% died
  skin lesions and death over the 7-wk period: neither occurred
p38α–MK2 complex
  stabilization of the p38α–MK2 complex (increased t1/2) relative to p38α–MK2 alone: 47.5 ×

## CN1CCN(c2cc(C(=O)Nc3ccc4c(c3)-c3c(c(C(N)=O)nn3-c3ccc(F)cc3)CC4)c(Cl)cn2)CC1 [PHA-408, reference compound]
WT and NOMID BMMs
  IL-1β secretion by LPS-primed WT and NOMID BMMs: inhibited
[6]; 100 ng/ml LPS
  NLRP3 expression: decreased
  IL-18 expression: decreased
[6]; [9]
  LPS-induced IL-1β mRNA expression: inhibited

## Cc1ccc(-c2ccc3c(ccc4sc5c(c43)NC[C@@H](C)NC5=O)n2)cn1 [PF-3644022, reference compound]
WT or NOMID BMMs
  degradation of IL-1β mRNA: promoted the degradation
  degradation of TNF-α mRNA: promoted the degradation

## CNC(=O)c1ccc(C)c(-n2c(C)cc(OCc3ccc(F)cc3F)c(Br)c2=O)c1 [CDD-110, reference compound]
SCW-induced arthritis
  paw swelling: inhibited
